Measured values reported in ChEMBL document CHEMBL1132235, “Thioamides: synthesis, stability, and immunological activities of thioanalogues of Imreg. Preparation of new thioacylating agents using fluorobenzimidazolone derivatives” (1999).

Columns and labels:
Mus musculus [1] = test: In vivo functional activity against spleen Immunophenotyping in mice at 50 mg/kg dose using LY5+ as cell subset
Outline: (§1)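 Female C57BL/6 mice, 6–8 weeks old, groups of seven, dosed i.p. once daily for four consecutive days (0, 50, 100 or 125 mg/kg) and sacrificed on day 5. Blood and spleen cells were lysed in ACK buffer (pH 7.3, 5 min), washed in PBS and stained 45 min on ice with FITC/PE surface-marker antibodies. Cells were fixed in 1% paraformaldehyde and read by flow cytometry. Values are relative subset percentages, compared by unpaired t test.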

Mus musculus [2] = test: In vivo functional activity against spleen Immunophenotyping in mice at 125 mg/kg dose using NK+CD3+ as cell subset; outline: as §1
Mus musculus [3] = test: In vivo functional activity against spleen Immunophenotyping in mice at 0 mg/kg dose using LY5+ as cell subset; outline: as §1
Mus musculus [4] = test: In vivo functional activity against spleen Immunophenotyping in mice at 125 mg/kg dose using CD8+CD45+ as cell subset; outline: as §1
Mus musculus [5] = test: In vivo functional activity against spleen Immunophenotyping in mice at 0 mg/kg dose using TCR+ as cell subset; outline: as §1
Mus musculus [6] = test: In vivo functional activity against spleen Immunophenotyping in mice at 50 mg/kg dose using NK+CD3+ as cell subset; outline: as §1
Mus musculus [7] = test: In vivo functional activity against Blood Immunophenotyping in mice at 0 mg/kg dose using NK+ as cell subset; outline: as §1
Mus musculus [8] = test: In vivo functional activity against spleen Immunophenotyping in mice at 100 mg/kg dose using NK+CD3+ as cell subset; outline: as §1
Mus musculus [9] = test: In vivo functional activity against spleen Immunophenotyping in mice at 125 mg/kg dose using TCR+ as cell subset; outline: as §1
Mus musculus [10] = test: In vivo functional activity against spleen Immunophenotyping in mice at 100 mg/kg dose using CD4+CD45+ as cell subset; outline: as §1
Mus musculus [11] = test: In vivo functional activity against Blood Immunophenotyping in mice at 125 mg/kg dose using NK+ as cell subset; outline: as §1
Mus musculus [12] = test: In vivo functional activity against Blood Immunophenotyping in mice at 100 mg/kg dose using CD4+CD45+ as cell subset (value in parentheses indicate P value); outline: as §1
Mus musculus [13] = test: In vivo functional activity against spleen Immunophenotyping in mice at 100 mg/kg dose using LY5+ as cell subset; outline: as §1
Mus musculus [14] = test: In vivo functional activity against Blood Immunophenotyping in mice at 50 mg/kg dose using NK+ as cell subset; outline: as §1
Mus musculus [15] = test: In vivo functional activity against spleen Immunophenotyping in mice at 100 mg/kg dose using CD8+CD45+ as cell subset; outline: as §1
Mus musculus [16] = test: In vivo functional activity against Blood Immunophenotyping in mice at 100 mg/kg dose using NK+ as cell subset; outline: as §1
Mus musculus [17] = test: In vivo functional activity against spleen Immunophenotyping in mice at 50 mg/kg dose using CD4+CD45+ as cell subset; outline: as §1
Mus musculus [18] = test: In vivo functional activity against Blood Immunophenotyping in mice at 50 mg/kg dose using CD4+CD45+ as cell subset; outline: as §1
Mus musculus [19] = test: In vivo functional activity against spleen Immunophenotyping in mice at 0 mg/kg dose using NK+CD3+ as cell subset; outline: as §1
Mus musculus [20] = test: In vivo functional activity against Blood Immunophenotyping in mice at 125 mg/kg dose using CD4+CD45+ as cell subset; outline: as §1
Mus musculus [21] = test: In vivo functional activity against spleen Immunophenotyping in mice at 0 mg/kg dose using CD4+CD45+ as cell subset; outline: as §1
Mus musculus [22] = test: In vivo functional activity against spleen Immunophenotyping in mice at 50 mg/kg dose using CD8+CD45+ as cell subset; outline: as §1
Mus musculus [23] = test: In vivo functional activity against spleen Immunophenotyping in mice at 50 mg/kg dose using TCR+ as cell subset; outline: as §1
Mus musculus [24] = test: In vivo functional activity against spleen Immunophenotyping in mice at 125 mg/kg dose using LY5+ as cell subset; outline: as §1
Mus musculus [25] = test: In vivo functional activity against spleen Immunophenotyping in mice at 0 mg/kg dose using CD8+CD45+ as cell subset; outline: as §1
Mus musculus [26] = test: In vivo functional activity against spleen Immunophenotyping in mice at 100 mg/kg dose using TCR+ as cell subset; outline: as §1
Mus musculus [27] = test: In vivo functional activity against spleen Immunophenotyping in mice at 125 mg/kg dose using CD4+CD45+ as cell subset; outline: as §1
Mus musculus [28] = test: In vivo functional activity against Blood Immunophenotyping in mice at 0 mg/kg dose using CD4+CD45+ as cell subset; outline: as §1

## N[C@@H](Cc1ccc(O)cc1)/C(S)=N/CC(=O)NCC(=O)O
Mus musculus [1]
  Activity: 38.56
Mus musculus [2]
  Activity: 3.37
Mus musculus [3]
  Activity: 38.03
Mus musculus [4]
  Activity: 5.46
Mus musculus [5]
  Activity: 58.54
Mus musculus [6]
  Activity: 2.7
Mus musculus [7]
  Activity: 8
Mus musculus [8]
  Activity: 2.99
Mus musculus [9]
  Activity: 43.59
Mus musculus [10]
  Activity: 34.63
Mus musculus [11]
  Activity: 6.29
Mus musculus [12]
  Activity: 22.9
Mus musculus [13]
  Activity: 40.79
Mus musculus [14]
  Activity: 6.37
Mus musculus [15]
  Activity: 6.93
Mus musculus [16]
  Activity: 5.84
Mus musculus [17]
  Activity: 43.1
Mus musculus [18]
  Activity: 23.94
Mus musculus [19]
  Activity: 2.37
Mus musculus [20]
  Activity: 28.89
Mus musculus [21]
  Activity: 41.73
Mus musculus [22]
  Activity: 5.77
Mus musculus [23]
  Activity: 59.07
Mus musculus [24]
  Activity: 50.71
Mus musculus [25]
  Activity: 4.97
Mus musculus [26]
  Activity: 52.63
Mus musculus [27]
  Activity: 31.93
Mus musculus [28]
  Activity: 22.56
